Screens deposited in PubChem BioAssay by several laboratories.
In the library only some 3.7% were active in any assay of this set; here they are far more common.
JMJD2C inh – human JMJD2C demethylase inhibition; 330,000 tested, 0.069% active; GST-JMJD2C(1-420) H3K9me3 demethylation, DELFIA europium; AID 2099; inhibition, % at 2.35 µM; Q9H3R0;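 active = more than half of a compound's replicate wells show inhibition beyond 50%, single wells judged on their own value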;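 also: signal counts dimethyl H3K9 product captured on neutravidin plate; 0% = median of DMSO wells and 100% = 0.3 times that DMSO median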
SR-BI HDL uptake – inhibitors of mouse SR-BI mediated HDL lipid uptake; Q61009; ldlA[mSR-BI] CHO cells, DiI-HDL uptake fluorescence, 3 h; inhibition, % at 12.5 µM; 320,000 tested, 0.96% active;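 active = mean replicate inhibition of at least 70% and a set share of replicates each scoring 70 or more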;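 also: 0% = median of neutral control wells and 100% = median of positive control wells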
Target sequence (Q61009 whole entry, looked up): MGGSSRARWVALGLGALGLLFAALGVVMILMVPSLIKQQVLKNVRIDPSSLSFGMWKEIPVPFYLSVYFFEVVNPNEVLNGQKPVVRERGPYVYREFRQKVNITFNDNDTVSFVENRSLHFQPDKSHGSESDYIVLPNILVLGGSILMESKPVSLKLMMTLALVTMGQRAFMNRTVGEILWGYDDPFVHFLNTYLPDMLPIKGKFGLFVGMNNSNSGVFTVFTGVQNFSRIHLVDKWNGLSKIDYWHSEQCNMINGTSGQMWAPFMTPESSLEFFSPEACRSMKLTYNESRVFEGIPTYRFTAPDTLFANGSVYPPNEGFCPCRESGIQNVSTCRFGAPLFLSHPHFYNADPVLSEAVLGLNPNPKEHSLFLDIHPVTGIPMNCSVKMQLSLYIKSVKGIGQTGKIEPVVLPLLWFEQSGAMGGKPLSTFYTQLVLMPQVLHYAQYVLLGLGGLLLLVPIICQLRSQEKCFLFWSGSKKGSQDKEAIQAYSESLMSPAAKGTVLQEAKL
GAA850 FXN act – frataxin GAA850 promoter activation | HEK293 lucGAA850 FXN promoter luciferase reporter, 24 h; percent of 10 µM SAHA response | activation, % at 6 µM | 360,000 tested, 0.56% active | AID 540364;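 active = activation above the average of all compounds screened plus 3 SD, cutoff fixed separately per campaign, cut at about 7.5% in these data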;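 also: 0% = DMSO wells and 100% = 10 µM SAHA wells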
SR-BI DiI-HDL act – SR-BI HDL lipid transfer activation. CHO ldlA[mSR-BI] cells, DiI-HDL uptake fluorescence, 3 h; 100 = double the neutral-control signal. activation, % at 12.5 µM. 320,000 tested, 0.096% active. AID 504775;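 active = mean replicate activation of at least 60% and every replicate at or above 60%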;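 also: 0% = median plate neutral-control signal and 100% = twice that signal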
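Material: SR-BI-overexpressing, LDLR-lacking CHO cells; schedule: compound exposure 3 h, 37 °C; reagent: DiI-labelled HDL at 10 µg/mL final; technique: bottom-read fluorescence, 550/595 nm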
AHR act – human AHR activation. AID 2796. AHR-responsive luciferase reporter cells, luminescence. P35869. activation, % at 5 µM. 320,000 tested, 2.5% active; in the data active = activation above about 47%;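 also: 0% = vehicle wells and 100% = reference agonist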
Numbers without * were called inactive; x = no result given.

SMILES	JMJD2C inh	SR-BI HDL uptake	GAA850 FXN act	SR-BI DiI-HDL act	AHR act
O=C(Nc1cccc2cccnc12)c1cccc2ccccc12	x	7.1	1.7	-7.1	7.3
CCOC(=O)C1(C)CCCN(C(=O)c2ccc(F)cc2Cl)C1 (configuration not stated)	x	x	-2.6	x	x
COc1ccc(Cc2nnc(-c3cccc(C)c3)o2)cc1OC	-6.9	-14.7	1.4	14.7	49.4*
COc1ccc2oc(C(=O)c3ccccc3)c(N)c2c1	-27.4	x	x	x	39.8
CCCn1nc(NC(=O)c2cccs2)c2cc3cc(OC)ccc3nc21	-4.1	66.1	-2.1	-66.1	65.7*
CC1CCN(C(=O)C2Cc3ccccc3CN2S(=O)(=O)c2ccc(F)cc2)CC1 (configuration not stated)	-4.5	-25.7	10.8*	25.7	1.3
CCc1ccc(NC(=O)CS(=O)CC(=O)Nc2ccc(-n3cnnn3)c(C)c2)cc1 (configuration not stated)	10.2	7.2	-1.4	-7.2	1.6
O=C(CCS(=O)(=O)c1ccccc1)Nc1cccc(-c2nc3ccccc3s2)c1	-5.9	24.8	5.5	-24.8	68.5*
CCCS(=O)(=O)NC(=O)C1(C)CCN(C(=O)c2cccs2)C1 (configuration not stated)	x	x	-2.1	x	x
COc1ccc(OC)c(NC(=O)C2(C)CCN2Cc2ccc(SC)cc2)c1 (configuration not stated)	x	x	2.2	x	x
Cc1cn(CC(=O)N2CCN(c3ccccn3)CC2)c(=O)[nH]c1=O	x	-3.9	1.2	3.9	x
Nc1ccccc1SCc1ccccc1Cl	0.1	-4.4	2.0	4.4	67.4*
Cc1sc2nc(C(C)Sc3n[nH]c(N)n3)[nH]c(=O)c2c1C (configuration not stated)	-6.2	x	x	x	2.1
Cc1cc(O)c(C(=O)/C=C/c2ccccc2)c(=O)o1	4.7	-6.5	2.8	6.5	x
COc1ccc2c(c1)c1nnc(SC)nc1n2C	8.8	11.5	3.2	-11.5	44.4
CCN(CC)C(=O)Nc1cnc2ccccc2c1	-4.9	-2.1	3.9	2.1	14.9
COc1ccc(NC(=O)CC2Nc3cc(C)c(C)cc3NC2=O)c([N+](=O)[O-])c1 (configuration not stated)	-5.1	22.7	3.0	-22.7	61.2*
CC1CCc2sc(C(=O)NCCCn3ccnc3)cc2C1 (configuration not stated)	-46.0	0.1	1.6	-0.1	51.0*
O=C(Nc1ccc(Cl)c([N+](=O)[O-])c1)c1cnccn1	-4.5	-4.7	1.2	4.7	70.4*
Cc1ccc(S(=O)(=O)N(C)c2ccc(OCC(=O)Nc3cccc(-n4cnnn4)c3C)cc2)cc1	2.4	84.2*	0.4	-84.2	6.6
CC1=NN(C(N)=S)C(=O)C1N=Nc1ccc(C)c(Br)c1 (configuration not stated)	-6.5	13.0	4.3	-13.0	58.0*
Cc1nn(-c2ccccc2)c(=S)c2ccccc12	4.2	-9.0	-0.1	9.0	13.7
CCCS(=O)(=O)n1nc(-c2ccc(OC)cc2)cc1N	-0.6	-2.2	0.0	2.2	24.7
COc1ccc(NC(=O)c2[nH]c(C)c(C(C)=O)c2C)cc1	19.4	34.7	1.6	-34.7	60.8*
CCCc1cc(=O)oc2cc(OCC(=O)NCCCN3CCOCC3)c(Cl)cc12	5.4	11.7	0.6	-11.7	-0.2
SMILES	JMJD2C inh	SR-BI HDL uptake	GAA850 FXN act	SR-BI DiI-HDL act	AHR act
COc1ccc(N/N=C(\C=N\O)C(=O)c2ccc(OC)cc2)cc1	4.0	19.1	-3.0	-19.1	47.5*
COc1ccc(Cc2nnc(NC(=O)c3ccc(OC)c(OC)c3)s2)cc1	2.2	11.6	-0.1	-11.6	33.0
CCn1c2ccccc2c2cc(NC(=O)c3ccc(Br)o3)ccc21	46.9	30.0	-2.0	-30.0	62.7*
CCOC(=O)c1c(S(=O)(=O)NCC(=O)NCc2cccc(C)c2)c(C)n(C)c1C	0.9	3.2	-1.0	-3.2	1.7
CN1CCN(c2ccccc2NC(=O)c2cc(Br)ccc2Cl)CC1	-2.5	54.6	-0.3	-54.6	55.1*
COc1ccc(C(CNC(=O)C(C)Oc2ccc(Br)cc2)N2CCOCC2)cc1 (configuration not stated)	17.2	-7.7	1.2	7.7	49.3*
